# Laboratory results reported in ChEMBL document CHEMBL1134336, “Synthesis and SAR of a new series of COX-2-selective inhibitors: pyrazolo[1,5-a]pyrimidines” (J Med Chem, 2001).
# Columns and labels:
# Assay type in all cases: tissue-based
# [1] = biological target: T1, Prostaglandin G/H synthase 2 (Homo sapiens) (UniProt P35354); assay: Percentage inhibition of Prostaglandin G/H synthase 2 activity in human whole blood (HWB) at 10 uM
# T1 sequence (whole entry): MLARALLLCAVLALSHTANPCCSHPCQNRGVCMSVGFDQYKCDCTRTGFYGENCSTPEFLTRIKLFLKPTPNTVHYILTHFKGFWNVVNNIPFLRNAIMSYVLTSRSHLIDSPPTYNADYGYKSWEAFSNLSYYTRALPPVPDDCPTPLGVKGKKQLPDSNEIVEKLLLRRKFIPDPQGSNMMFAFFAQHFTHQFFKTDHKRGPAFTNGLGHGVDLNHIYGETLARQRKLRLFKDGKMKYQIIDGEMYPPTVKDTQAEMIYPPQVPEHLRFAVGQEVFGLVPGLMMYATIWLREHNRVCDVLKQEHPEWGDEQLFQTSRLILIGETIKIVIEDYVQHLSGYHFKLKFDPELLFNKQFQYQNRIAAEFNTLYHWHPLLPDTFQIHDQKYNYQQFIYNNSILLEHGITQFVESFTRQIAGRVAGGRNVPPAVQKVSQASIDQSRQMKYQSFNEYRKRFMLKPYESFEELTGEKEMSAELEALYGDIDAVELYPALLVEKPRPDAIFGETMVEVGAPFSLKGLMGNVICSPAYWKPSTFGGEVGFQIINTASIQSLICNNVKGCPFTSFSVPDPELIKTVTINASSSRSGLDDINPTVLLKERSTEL
# Method in brief: (§1)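 COX-2: human whole blood stimulated with lipopolysaccharide 026:B6, 37 °C, 24 h, with aspirin (20 µg/mL) to block COX-1. PGE2 by enzyme immunoassay after centrifugation. Run in duplicate or repeated.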
# [2] = biological target: Prostaglandin G/H synthase 1 (Homo sapiens, UniProt P23219); assay: Percentage of inhibition of Prostaglandin G/H synthase 1 activity in human whole blood (HWB) at 10 uM
# Prostaglandin G/H synthase 1, sequence (P23219 whole entry): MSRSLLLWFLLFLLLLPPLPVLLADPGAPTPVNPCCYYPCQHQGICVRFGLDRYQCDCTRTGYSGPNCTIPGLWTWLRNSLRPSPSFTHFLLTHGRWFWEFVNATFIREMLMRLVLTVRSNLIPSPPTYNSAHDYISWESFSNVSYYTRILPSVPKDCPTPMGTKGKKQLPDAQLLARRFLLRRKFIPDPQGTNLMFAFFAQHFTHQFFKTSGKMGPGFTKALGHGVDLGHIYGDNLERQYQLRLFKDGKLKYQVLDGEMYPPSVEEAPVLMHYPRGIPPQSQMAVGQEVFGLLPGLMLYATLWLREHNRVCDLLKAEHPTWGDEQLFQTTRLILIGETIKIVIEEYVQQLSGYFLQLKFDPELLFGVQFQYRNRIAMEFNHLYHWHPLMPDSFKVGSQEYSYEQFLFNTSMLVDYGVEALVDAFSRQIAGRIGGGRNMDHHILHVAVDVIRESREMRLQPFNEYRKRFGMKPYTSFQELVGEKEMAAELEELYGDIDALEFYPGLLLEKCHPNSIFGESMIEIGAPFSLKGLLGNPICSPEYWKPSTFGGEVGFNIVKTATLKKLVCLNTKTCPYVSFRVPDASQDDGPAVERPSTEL
# Method in brief: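 COX-1: human blood left to clot spontaneously 5 h at 37 °C, then A23187 (5 μM) 30 min further. Stopped at 0 °C with EGTA/MeOH; supernatant TXB2 by enzyme immunoassay. Run in duplicate or repeated.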
# [3] = biological target: T1, Prostaglandin G/H synthase 2 (Homo sapiens); assay: Percentage of inhibition of Prostaglandin G/H synthase 2 activity in human whole blood (HWB) at 1 uM; method in brief: as §1
SMILES,inhibition [1],inhibition [2],inhibition [3]
CCOC(=O)c1cc(C)n2nc(-c3ccc(S(C)(=O)=O)cc3)c(-c3ccc(F)cc3)c2n1,41%,8%,
CCCCc1cnnc2c(-c3ccc(F)cc3)c(-c3ccc(S(C)(=O)=O)cc3)nn12,89.7%,69.8%,0.9%
CS(=O)(=O)c1ccc(-c2nc3cccnn3c2-c2ccc(F)cc2)cc1,61.2%,47%,
CS(=O)(=O)c1ccc(-c2nc3cnccn3c2-c2ccc(F)cc2)cc1,42.5%,6%,
COc1cc(C)nc2c(-c3ccc(F)cc3)c(-c3ccc(S(C)(=O)=O)cc3)nn12,0%,0%,
CS(=O)(=O)c1ccc(-c2nc3cnccc3n2-c2ccc(F)cc2)cc1,21.3%,34.3%,
CC(=O)c1cnc2c(-c3ccc(F)cc3)c(-c3ccc(S(C)(=O)=O)cc3)nn2c1C,100%,71.1%,60.8%
Cc1nnc2c(-c3ccc(F)cc3)c(-c3ccc(S(C)(=O)=O)cc3)nn2c1C,100%,1.2%,40.5%
CS(=O)(=O)c1ccc(-c2nn3c4c(cnc3c2-c2ccc(F)cc2)SCC4)cc1,90.7%,7%,14.8%
Cc1nc2c(-c3ccc(F)cc3)c(-c3ccc(S(C)(=O)=O)cc3)nn2c(Cl)c1C,45.8%,1.2%,
Cc1cnn2c(-c3ccc(F)cc3)c(-c3ccc(S(C)(=O)=O)cc3)nc2c1C,100%,0%,37.3%
Cc1cn2c(-c3ccc(F)cc3)c(-c3ccc(S(C)(=O)=O)cc3)nc2c(C)n1,82.4%,0%,0%
Cc1cnc2c(-c3ccc(F)cc3)c(-c3ccc(S(C)(=O)=O)cc3)nn2c1CO,100%,42.7%,56.5%
Cc1cc(C(=O)O)nc2c(-c3ccc(F)cc3)c(-c3ccc(S(C)(=O)=O)cc3)nn12,24.6%,33.5%,
Cc1nc(C)n2nc(-c3ccc(S(C)(=O)=O)cc3)c(-c3ccc(F)cc3)c2n1,90.3%,4.75%,18.1%
CCc1c(C)cnc2c(-c3ccc(F)cc3)c(-c3ccc(S(C)(=O)=O)cc3)nn12,100%,82.8%,62.3%
CS(=O)(=O)c1ccc(-c2nn3c4c(cnc3c2-c2ccc(F)cc2)CCC4)cc1,90.4%,0%,48.3%
Cc1ccn2c(-c3ccc(F)cc3)c(-c3ccc(S(C)(=O)=O)cc3)nc2n1,50.7%,13.5%,
Cc1ccc(-c2c(-c3ccc(S(C)(=O)=O)cc3)nn3c(C)c(C)cnc23)cc1,100%,54.2%,87.6%
CCCCc1nc(C)nc2c(-c3ccc(F)cc3)c(-c3ccc(S(C)(=O)=O)cc3)nn12,54.6%,7.7%,
Cc1cc(C(F)(F)F)nc2c(-c3ccc(F)cc3)c(-c3ccc(S(C)(=O)=O)cc3)nn12,57.2%,2.5%,
Cc1cc(Cl)n2nc(-c3ccc(S(C)(=O)=O)cc3)c(-c3ccc(F)cc3)c2n1,14.3%,32.5%,
Cc1cc2c(nc(-c3ccc(S(C)(=O)=O)cc3)n2-c2ccc(F)cc2)c(C)n1,4.3%,0%,
Cc1cnc2c(-c3ccc(F)cc3)c(-c3ccc(S(C)(=O)=O)cc3)nn2c1-c1ccccc1,12.3%,0%,
Cc1c(C(=O)O)cnc2c(-c3ccc(F)cc3)c(-c3ccc(S(C)(=O)=O)cc3)nn12,56.3%,8.3%,
Cc1cc(O)n2nc(-c3ccc(S(C)(=O)=O)cc3)c(-c3ccc(F)cc3)c2n1,21.9%,8.1%,
CCCCc1nccn2c(-c3ccc(F)cc3)c(-c3ccc(S(C)(=O)=O)cc3)nc12,0%,9.8%,
